From ChEMBL document CHEMBL2346574, “Evaluation of (Z)-2-((1-benzyl-1H-indol-3-yl)methylene)-quinuclidin-3-one analogues as novel, high affinity ligands for CB1 and CB2 cannabinoid receptors” (Bioorg Med Chem Lett, 2013)

Key:
Cannabinoid receptor 1 = Cannabinoid receptor 1 (Mus musculus, UniProt P47746); assay: Displacement of [3H]CP 55940 from CB1 receptor in mouse whole brain membrane homogenates after 90 mins by liquid scintillation counting; assay type: cell membranes
Outline: (§1)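 Competition binding with 0.2 nM [3H]CP-55,940 and 5 mM MgCl2, in triplicate per concentration, using 50 mM Tris with 0.05% BSA and 0.1% ethanol/0.1% DMSO. CB1 used mouse whole-brain membranes and CB2 used CHO-hCB2 membranes. […] GF/B filtration, ice-cold washes, scintillation counting. Specific binding taken as percent of no-competitor.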

Cannabinoid receptor 2 = Cannabinoid receptor 2 (Homo sapiens, UniProt P34972); assay: Displacement of [3H]CP 55940 from human CB2 receptor expressed in CHO cells after 90 mins by liquid scintillation counting; assay type: cell-based; outline: as §1
Sequence of Cannabinoid receptor 2 (P34972 whole entry): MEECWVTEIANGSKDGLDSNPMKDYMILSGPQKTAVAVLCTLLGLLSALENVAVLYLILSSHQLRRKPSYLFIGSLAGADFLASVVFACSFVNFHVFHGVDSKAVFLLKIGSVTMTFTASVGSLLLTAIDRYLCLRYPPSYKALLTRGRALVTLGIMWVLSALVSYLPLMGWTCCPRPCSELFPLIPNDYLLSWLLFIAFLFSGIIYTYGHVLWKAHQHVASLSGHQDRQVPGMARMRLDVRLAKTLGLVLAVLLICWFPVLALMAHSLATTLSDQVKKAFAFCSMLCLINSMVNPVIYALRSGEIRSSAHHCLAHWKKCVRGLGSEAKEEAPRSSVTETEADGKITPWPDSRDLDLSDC

[1] = Selectivity ratio of Ki for CB1 receptor in mouse whole brain membrane homogenates to Ki for human CB2 receptor; assay type: cell membranes

Sequence of Cannabinoid receptor 1 (P47746 whole entry): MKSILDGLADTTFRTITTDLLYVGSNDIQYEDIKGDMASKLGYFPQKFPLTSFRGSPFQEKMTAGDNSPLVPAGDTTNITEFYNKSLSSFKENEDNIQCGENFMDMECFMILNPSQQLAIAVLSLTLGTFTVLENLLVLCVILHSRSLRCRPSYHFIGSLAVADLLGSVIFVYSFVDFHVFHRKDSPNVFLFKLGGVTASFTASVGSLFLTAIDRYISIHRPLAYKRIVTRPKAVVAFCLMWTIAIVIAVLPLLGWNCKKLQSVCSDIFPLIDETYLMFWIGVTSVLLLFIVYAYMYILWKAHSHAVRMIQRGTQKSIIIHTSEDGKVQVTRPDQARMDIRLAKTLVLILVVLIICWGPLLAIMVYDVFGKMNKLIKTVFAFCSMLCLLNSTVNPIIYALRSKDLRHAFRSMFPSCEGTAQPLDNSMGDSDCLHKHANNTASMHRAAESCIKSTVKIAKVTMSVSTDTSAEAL

SMILES	Ki (Cannabinoid receptor 1) [nM]	Ki (Cannabinoid receptor 2) [nM]	Ratio Ki [1]
COC(=O)c1ccc2c(/C=C3/C(=O)C4CCN3CC4)cn(Cc3ccccc3)c2c1	85.7	2.5	34
OC1/C(=C/c2cn(Cc3ccc(Cl)cc3)c3ccccc23)N2CCC1CC2 (racemic)	85.3	–	–
O=C1/C(=C/c2cn(Cc3ccccc3)c3ccccc23)N2CCC1CC2	135	11.7	–
COC(=O)c1ccc(Cn2cc(/C=C3/C(=O)C4CCN3CC4)c3ccccc32)cc1	953	588	–
O=C1/C(=C/c2cn(Cc3ccccc3Br)c3ccccc23)N2CCC1CC2	629	333	–
OC1/C(=C/c2cn(Cc3ccccc3)c3ccccc23)N2CCC1CC2 (racemic)	540	55.3	–
O=C1/C(=C/c2cn(Cc3ccc(Cl)cc3)c3ccccc23)N2CCC1CC2	31.7	20.3	–
O/N=C1/C(=C/c2cn(Cc3ccccc3)c3ccccc23)N2CCC1CC2	357	68.6	–
N#Cc1ccc(Cn2cc(/C=C3/C(=O)C4CCN3CC4)c3ccccc32)cc1	55.3	114	–
O=C1/C(=C/c2cn(Cc3ccc(F)cc3)c3ccccc23)N2CCC1CC2	9.23	1.33	–
O/N=C1/C(=C/c2cn(Cc3ccc(Cl)cc3)c3ccccc23)N2CCC1CC2	95.7	–	–
